Data: paper PMC248471 (Biological Procedures Online, 2003)
Like-named read-outs stand apart in the source and are kept apart here. No end group written: not given here.

Tests used:
[1] = system: viral RNP transcriptional activity; conditions: ATP-dependent association with CDV and MV RNP; ref [10]-[13]; cited from earlier work
[2] = system: CDV transcription and genome replication; experiment: CDV viral transcription and genome replication, HSP72 responsiveness; format: cell-based, canine distemper virus (Onderstepoort strain); conditions: Onderstepoort CDV N protein (YSDKELL); unpublished observation
[3] = system: MV RNP (parent Ed-MV and 4D variant); format: cell-based, measles virus; conditions: recombinant virus with 4D-substituted motif; unpublished data
[4] = system: MV transcription and genomic replication; conditions: ref [15], cited from earlier work
recombinant human HSP72 [5] = biological target: T1, recombinant human HSP72 (Homo sapiens, UniProt P0DMV8); experiment: BIAcore SPR kinetic analysis of peptide binding to immobilized HSP72; conditions: pH 7.4, read-out: ka (on rate)
Summary of the method: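 Recombinant human HSP72 dialysed into 10 mM sodium acetate pH 5.0 and covalently coupled to a CM5 chip at about 10,000 RU. Peptides were dissolved in running buffer (HBS-P pH 7.4, 2.5 mM Mg acetate, 2.5 mM ATP) and injected at 25 to 200 μM. Sensorgrams were reference-channel subtracted without regeneration, then globally fitted to a 1:1 Langmuir model and judged by Chi2 and residuals.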

recombinant human HSP72 [6] = biological target: T1, recombinant human HSP72; experiment: BIAcore SPR peptide binding to high-density immobilized HSP72; conditions: for binding to HSP72 (sensorgram pattern): 1 mM peptide, high HSP72 immobilization density (20,000 RU), data not shown, see reference [15]
MV RNP-HSP72 interaction = experiment: Peptide competitive inhibition of MV RNP-HSP72 interaction; format: binding, human HSP72; measles virus RNP
IgG = experiment: BIAcore SPR peptide binding to irrelevant ligand; conditions: irrelevant ligand IgG immobilized; data not shown, see reference [15]

T1 sequence (P0DMV8 whole entry): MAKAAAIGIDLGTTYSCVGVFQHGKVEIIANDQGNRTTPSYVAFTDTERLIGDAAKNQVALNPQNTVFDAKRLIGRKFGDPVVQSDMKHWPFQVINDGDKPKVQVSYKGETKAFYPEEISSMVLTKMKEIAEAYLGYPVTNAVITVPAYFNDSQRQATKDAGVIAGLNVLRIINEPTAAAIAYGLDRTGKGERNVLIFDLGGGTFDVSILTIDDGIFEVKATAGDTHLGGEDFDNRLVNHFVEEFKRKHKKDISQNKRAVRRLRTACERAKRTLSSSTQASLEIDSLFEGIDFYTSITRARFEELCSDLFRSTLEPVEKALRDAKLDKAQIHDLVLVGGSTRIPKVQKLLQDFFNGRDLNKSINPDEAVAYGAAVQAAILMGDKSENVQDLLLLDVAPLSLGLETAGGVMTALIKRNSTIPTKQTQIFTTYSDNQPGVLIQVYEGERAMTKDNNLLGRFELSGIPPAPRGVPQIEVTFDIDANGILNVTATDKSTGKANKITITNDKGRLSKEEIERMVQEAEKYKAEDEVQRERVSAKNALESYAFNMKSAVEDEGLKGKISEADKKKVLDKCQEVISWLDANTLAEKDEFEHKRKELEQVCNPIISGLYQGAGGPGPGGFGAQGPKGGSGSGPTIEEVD

## HSP72: 72 kDa heat shock protein; major inducible member of the 70kDa family
[1]
  effect of HSP72 association on RNP: increased RNP transcriptional activity
[2]
  HSP72 responsiveness in viral transcription and genome replication: retains HSP72 responsiveness
[3]
  functional HSP72 responsiveness of 4D virus variant: loss of functional HSP72 responsiveness
[4]; HSP72 added by transfection, wild type MV N
  stimulation of viral transcriptional activity (CAT reporter): 2-3 fold
[4]; N protein with C-terminal 3P4D substitutions
  response to HSP72 supplementation (CAT reporter): lack a response
[4]; N protein with C-terminal 4D substitution
  response to HSP72 supplementation (CAT reporter): lack a response

## DTDTPIVYNDRDPLD [Peptide N3P4D, DTDTPIVYNDRDPLD]
Recombinant human HSP72 [5]
  kon: 14 M⁻¹ s⁻¹

## YGSLPQKAQRPQDEN [MBP]
Recombinant human HSP72 [6]
  binding to HSP72 (sensorgram pattern): identical sensorgrams were obtained with 1 mM peptide solution and flow channels containing no ligand or flow channels containing either HSP72 or irrelevant protein (i.e., IgG) as ligand
MV RNP-HSP72 interaction; 400 μM peptide, MV RNP representing 1 nM N protein, maximal sensorgram response
  inhibition of RNP binding to HSP72: 18%
MV RNP-HSP72 interaction; 400 mM (so in the source) MBP peptide vs 5 μM N peptide
  level of inhibition of RNP-HSP72 binding, comparison: comparable to that using only 5 μM N peptide

## DTDTPIVYNDRDLLD [Peptide N4D, DTDTPIVYNDRDLLD]
Recombinant human HSP72 [5]
  kon: 7 M⁻¹ s⁻¹

## CC[C@H](C)[C@H](NC(=O)[C@@H]1CCCN1C(=O)[C@@H](NC(=O)[C@H](CC(=O)O)NC(=O)[C@@H](NC(=O)[C@@H](N)CC(=O)O)[C@@H](C)O)[C@@H](C)O)C(=O)N[C@H](C(=O)N[C@@H](Cc1ccc(O)cc1)C(=O)N[C@@H](CC(N)=O)C(=O)N[C@@H](CC(=O)O)C(=O)N[C@@H](CCCNC(=N)N)C(=O)N[C@@H](CC(N)=O)C(=O)N[C@@H](CC(C)C)C(=O)N[C@@H](CC(C)C)C(=O)N[C@@H](CC(=O)O)C(=O)O)C(C)C [N, DTDTPIVYNDRNLLD]
Recombinant human HSP72 [5]
  kon: 357 M⁻¹ s⁻¹
Recombinant human HSP72 [6]; 400 μM N peptide, 20,000 RU HSP72, HBS-P, 2.5 mM magnesium acetate
  dissociation rate from HSP72, faster in 2.5 mM than in 0.1 mM ATP: 3 times

## STSRHKKLMFKTEGP [p53]
Recombinant human HSP72 [6]
  binding to HSP72 (sensorgram pattern): progressive rise in signal observed over time
IgG
  signal over bulk shift on IgG: signal over bulk shift was not observed
